Screening results from PubChem BioAssay.
Cneo AK release – Cryptococcus neoformans cell lysis inducers, primary screen, AK release luminescence, single concentration; C. neoformans lysis, adenylate kinase release luminescence, 4 h; normalised: neutral wells 0, clomiphene wells 100; lysis activity, % at 15 µM; 360,000 compounds, 0.2% hits;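 active = mean lysis activity across replicates of at least 80%, whatever share of replicates individually reach that level; inactive = mean lysis activity below 80%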
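Material – log-phase Cryptococcus neoformans yeast cells · Input – 5 × 10^6 yeast cells/mL · Medium – fresh YPD growth medium · Doses – single compound concentration per well · Timing – static 4 h at 37 °C with compound, 1 h detection · Detection – adenylate kinase release luminescence · Read-out – signal increase indicating cell lysis · Control set – Clomiphene as positive lysis control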
dFosB act – activators of delta FosB homodimer, primary screen, biochemical, fluorescence polarization, TAMRA-CDK5 oligo, single point. 340,000 compounds, 0.99% hits. purified delta FosB; percent of positive-control signal above neutral wells. Protein FosB (Mus musculus), P13346. activation, % at 25 µM;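 active = mean activation above about 17%, with every replicate also reaching it, limit read from the data, passing the limit was not always enough; inconclusive = only one of the two conditions met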
Target sequence (P13346 whole entry, looked up): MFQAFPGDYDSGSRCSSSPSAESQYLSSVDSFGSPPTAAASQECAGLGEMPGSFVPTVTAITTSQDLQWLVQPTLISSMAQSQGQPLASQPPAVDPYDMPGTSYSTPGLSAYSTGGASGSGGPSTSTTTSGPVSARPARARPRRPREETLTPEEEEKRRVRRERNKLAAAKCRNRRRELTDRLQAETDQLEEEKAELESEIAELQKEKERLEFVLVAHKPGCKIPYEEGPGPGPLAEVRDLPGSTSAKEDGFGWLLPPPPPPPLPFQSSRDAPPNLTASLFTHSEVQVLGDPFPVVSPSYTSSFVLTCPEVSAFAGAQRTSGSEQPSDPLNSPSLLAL
HIV Env fusion – inhibitors of HIV-1 Env-driven cell-cell fusion, primary screen, HeLa-JRFL effector, CEM21 target cells, luciferase; 360,000 compounds, 1.1% hits; AID 651610, 2012; inhibition, % at 12.3 µM;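 active = mean replicate inhibition score of at least 50 and every replicate individually at or above 50; inconclusive = only one of the two criteria met; inactive = mean below 50 and not all replicates reaching 50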
GSIS activator – GLuc luminescence reporter in INS-1E cells, primary screen for activators of glucose-dependent secretion of insulin. INS-1E GLuc reporter insulin secretion, 2-3 h. activation, % at 16.6 µM. 370,000 compounds, 0.61% hits. AID 743287, 2014;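 active = lowest replicate activation of at least 40%, so every replicate reaches that level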
Rtt109 HAT inh – inhibitors of C. albicans Rtt109/Vps75 HAT, primary screen, biochemical, ThioGlo CoA-SH fluorescence, plate reader. purified Rtt109/Vps75, 4 h. inhibition, % at 34.9 µM. 330,000 compounds, 0.16% hits;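 active = inhibition of at least 50% in every replicate; inconclusive = best replicate reaches 50% inhibition but some replicates fall short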
Target sequence (Q5AAJ8 whole entry, looked up): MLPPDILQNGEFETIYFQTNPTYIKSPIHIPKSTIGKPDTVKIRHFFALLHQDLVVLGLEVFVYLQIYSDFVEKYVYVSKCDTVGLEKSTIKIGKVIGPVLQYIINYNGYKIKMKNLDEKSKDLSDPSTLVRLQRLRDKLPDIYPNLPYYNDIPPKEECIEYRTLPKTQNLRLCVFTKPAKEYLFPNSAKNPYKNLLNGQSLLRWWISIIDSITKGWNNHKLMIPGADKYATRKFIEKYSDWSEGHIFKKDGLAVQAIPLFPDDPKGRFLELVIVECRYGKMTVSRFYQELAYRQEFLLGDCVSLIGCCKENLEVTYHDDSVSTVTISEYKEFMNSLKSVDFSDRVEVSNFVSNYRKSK
miR122 inh – miR-122 Renilla sensor signal increase in Huh7, primary screen, miR-122 inhibitor project, cell-based, single point, plate reader; 340,000 compounds, 0.3% hits; Huh7 miR-122 Renilla luciferase sensor, 48 h; neutral wells = 0, positive control = 100; activation (reporter increase), % at 12.5 µM;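 active = mean replicate activation score at least 90 and every replicate individually at or above 90; inconclusive = only one of the two criteria met; inactive = neither criterion met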;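 also: higher luciferase means less miR-122 activity so hits act as miR-122 inhibitors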
Numbers stand for hits; i = inactive; ? = inconclusive; nt = no result shown; [ ] = dose if it differs, or a comment. Hits are enriched below; roughly 2.4% of the tested compounds scored in any of these assays.

SMILES | Cneo AK release | dFosB act | HIV Env fusion | GSIS activator | Rtt109 HAT inh | miR122 inh
COc1cccc(S(=O)(=O)N[C@@H]2C=C[C@H](CC(=O)NCc3ccncc3)O[C@H]2CO)c1 | i | nt | i | i | nt | nt
C[C@H](CO)N1C[C@H](C)[C@@H](CN(C)C(=O)CCCN(C)C)OCCCC[C@H](C)Oc2ccc(NC(=O)Nc3ccc(C(F)(F)F)cc3)cc2C1=O | i | nt | i | i | nt | i
CCCCCCCCCCCCCCCC(O)C[N+](C)(C)CCO (stereo not given) | nt | i | i | 363 | i | nt
CC(C(=O)OCC(=O)c1ccc([N+](=O)[O-])cc1)N1C(=O)C2C3CCC(C3)C2C1=O (stereo not given) | nt | i | i | i | 107.5 | nt
CCC(=O)N(C)C[C@@H]1Oc2cc(C#Cc3ccccc3)ccc2S(=O)(=O)N([C@H](C)CO)C[C@H]1C | i | nt | 66[16.7 µM] | i | nt | i
Cc1cc(C(=O)COc2ccc(C#N)cc2)c(C)n1C1CC1 | i | i | 64.1 | i | i | nt
COc1cccc(CN2CC3(CN(C(C)=O)C3)c3c(n(C)c4cc(OC)ccc34)[C@@H]2CO)c1 | nt | nt | nt | i | nt | nt
CCOc1ccc(NC(=O)/C(C#N)=C/c2ccc(N3CCCC3)c(C)c2)cc1 | i | i | i | 115 | i | i
C[C@@H]1CCCCO[C@@H](CN(C)CC2CCCCC2)[C@H](C)CN([C@@H](C)CO)C(=O)c2cc(NC(=O)Cc3ccccc3)ccc2O1 | i | nt | i | i | nt | i
C[C@H]1CCCCO[C@@H](CN(C)Cc2ccc(C(F)(F)F)cc2)[C@@H](C)CN([C@@H](C)CO)C(=O)c2cc(NS(C)(=O)=O)ccc2O1 | i | nt | 55.3[16.7 µM] | i | nt | i
CCC(=O)N1CC[C@H]2[C@H](CO)Nc3ccc(C#Cc4cccc(OC)c4)cc3[C@H]21 | nt | nt | nt | i | nt | nt
CC1(C)CC2(CC(c3ccccc3F)c3ccc(O)c(O)c3O2)NC(=S)N1 (stereo not given) | nt | i | i | i | 175 | nt
Cc1ccc(-c2ccc3c(c2)O[C@@H](CN(C)C(=O)C2CCCCC2)[C@H](C)CN([C@H](C)CO)S3(=O)=O)cc1 | nt | nt | 59.7[16.7 µM] | i | nt | i
CC(=O)N1c2c(cc(Br)cc2S(=O)(=O)NCc2ccc3c(c2)OCO3)CC1C (stereo not given) | i | i | i | nt | i | i
O=C(O)CCC(NC(=O)c1ccc(Cl)cc1)C(=O)O (stereo not given) | nt | i | i | i | i | nt
COc1ccc(Cn2c(SCc3cc(C)ccc3C)nc3cc(OC)c(OC)cc3c2=N)cc1 | i | 40.4 | i | nt | i | i
O=C(Nc1ccccc1F)N1C[C@@H]2N[C@H](C1)C2c1ccc(/C=C/c2ccccc2)cc1 (stereo not given in full) | nt | nt | nt | i | nt | nt
CC(C)C#Cc1cnc2c(c1)C(=O)N([C@@H](C)CO)C[C@@H](C)[C@H](CN(C)C(=O)Cc1ccccn1)O2 | i | nt | i | i | nt | i
COc1ccc(-c2nnc(SCC(=O)c3ccc[nH]3)o2)cc1 | i | i | i | nt | i | i
Cc1ccc(NC(=O)c2ccc(CN3CCc4ccccc4C3)cc2)cc1 | i | i | 93 | nt | i | i
O=C(NCCCc1nc2ccccc2[nH]1)c1ccco1 | i | i | 84 | i | i | i
CCCC(=O)N1CCC2(CC1)CN(C(=O)CC1CC1)[C@@H](CO)c1c2c2ccc(OC)cc2n1C | nt | nt | nt | i | nt | nt
COc1ccc(CNC(=O)C(C)OC(=O)CCN2C(=O)C3CC=CCC3C2=O)cc1 (stereo not given) | i | i | nt | i | i | i
Cc1cc(C(=O)N2CCCC(C(=O)c3ccc(Cl)cc3C)C2)no1 (stereo not given) | i | i | 61 | i | i | i
CO[C@@H]1CN(C)C(=O)c2ccc(NC(=O)c3cc(C)on3)cc2OC[C@@H](C)N(C)C[C@@H]1C | i | nt | i | i | nt | nt
SMILES | Cneo AK release | dFosB act | HIV Env fusion | GSIS activator | Rtt109 HAT inh | miR122 inh
COc1ccc(/C=C2\SC(=S)N(CCC(=O)Nc3ccc(C(=O)O)cc3)C2=O)cc1 | i | i | i | i | i | nt
O=C(Cc1ccc(NC(=O)C2CCCN(C(=O)c3ccccc3)C2)cc1)Nc1cccc(C(=O)N2CCCCC2)c1 (stereo not given) | nt | nt | i | 79 | nt | nt
CC(C)NC(=O)Nc1ccc2c(c1)C(=O)N([C@H](C)CO)C[C@@H](C)[C@H](CN(C)Cc1ccncc1)OCCCC[C@@H](C)O2 | i | nt | i | i | nt | i
CCC(=O)N1CC2(CN(Cc3ccncc3)C2)c2c(n(C)c3cc(OC)ccc23)[C@@H]1CO | nt | nt | nt | i | nt | nt
C[C@H]1CCCCO[C@@H](CN(C)Cc2ccccc2)[C@@H](C)CN([C@@H](C)CO)C(=O)c2cc(NC(=O)Nc3cccc4ccccc34)ccc2O1 | i | nt | 110[16.7 µM] | i | nt | i
C[C@@H]1CN([C@@H](C)CO)C(=O)c2cc(C#C[C@@H](C)O)cnc2O[C@H]1CN(C)C(=O)Nc1ccc(C(F)(F)F)cc1 | i | nt | i | i | nt | nt
Cc1noc(C)c1S(=O)(=O)Nc1ccc2c(c1)C(=O)N([C@@H](C)CO)C[C@@H](C)[C@@H](CN(C)C(=O)Nc1ccc(F)cc1)O2 | nt | nt | i | i | nt | i
CCCCNS(=O)(=O)c1ccc(OC)c(Cl)c1Cl | i | i | i | nt | i | 221.8
COC(=O)[C@@H]1[C@@H](CO)[C@@H]2Cn3c(ccc(-c4ccncc4)c3=O)[C@@H]2N1Cc1cccc(F)c1 | i | nt | nt | i | nt | i
Cc1ccc(C)c(-n2cc(CNCCCn3cccn3)c(-c3ccccc3)n2)c1 | i | i | 69.4 | i | i | i
CC1CCCN(C(=O)c2nn(C)c3c2CSc2ccccc2-3)C1 (stereo not given) | i | i | i | i | i | i
Cc1cc(N2CCCC2)ccc1NC(=O)COc1cccc(C(F)(F)F)c1 | i | i | 59.1 | i | i | nt
Cc1noc(C)c1NC(=O)Nc1ccc2c(c1)CC(=O)N([C@H](C)CO)C[C@H](C)[C@@H](CN(C)Cc1ccc(C(F)(F)F)cc1)O2 | i | nt | i | i | nt | i
NNC(=O)c1cccc(O)c1 | i | i | ? | 43.4 | i | i
CCNC(=O)C[C@H]1CC[C@@H]2[C@H](COC[C@@H](O)CN2C(=O)Nc2ccc(Cl)c(Cl)c2)O1 | i | nt | nt | i | nt | i
N#C[C@@H]1[C@H](c2ccccc2C2=CCCC2)[C@@H](CO)N1C(=O)CN1CCOCC1 | nt | nt | nt | i | nt | nt
Cc1sc2nc3c4ccccc4c(NCc4ccco4)nn3c(=O)c2c1C | i | i | nt | nt | i | i
Cc1cc(C(=O)CSc2nnc3ccccn23)c(C)n1-c1ccccc1 | nt | i | 61 | i | i | nt
CC=Cc1ccc2n(c1=O)C[C@H]1[C@H](CO)[C@@H](C(=O)NC3CCC3)[C@@H]2N1Cc1ccncc1 (mixture of isomers) | nt | nt | nt | i | nt | nt
O=C(C[C@H]1C=C[C@H](NC(=O)CC2CC2)[C@@H](CO)O1)NCC(F)(F)F | i | nt | nt | i | nt | nt
